The campaign covered roughly 360,000 compounds. About 740 (0.21%) were called active. The sample as a whole holds a higher share of actives than the screen did. Values without a mark were called inactive.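 How the source made its calls: active means mean lysis activity across replicates of at least 80%, whatever share of replicates individually reach that level; inactive means mean lysis activity below 80%.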

The values below come from PubChem BioAssay AID651654 (Broad Institute, 2012).

A short description of the test: Cryptococcus neoformans cell lysis inducers, primary screen, AK release luminescence, single concentration (AID 651654). Particulars: C. neoformans lysis, adenylate kinase release luminescence, 4 h; at 15 µM; hits give high values; normalised: neutral wells 0, clomiphene wells 100. The method, boiled down: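 Signal: Adenylate kinase release luminescence | Assay system: Log-phase Cryptococcus neoformans yeast cells | Input: Cells at 5 × 10^6 per mL | Buffer or medium: Fresh YPD growth medium | Compound: Single dose | Schedule: Static 4 h at 37 °C with compound, 1 h detection | Controls: Clomiphene | Read-out: Luminescence rise reflecting yeast cell lysis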
For the compound `C[C@@H]1CCCCO[C@@H](CN(C)S(C)(=O)=O)[C@H](C)CN([C@@H](C)CO)C(=O)c2cc(NS(=O)(=O)c3cccs3)ccc2O1`, the lysis activity was 0.965%.

Regarding `COc1ccccc1S(=O)(=O)N[C@@H]1CC[C@@H](CCn2cc(C3CCCCC3)nn2)O[C@H]1CO`, the lysis activity was 18.5%.

For the compound `CO[C@H]1CN(C)C(=O)c2cc(NS(=O)(=O)CC(F)(F)F)ccc2OC[C@@H](C)N(Cc2nccs2)C[C@@H]1C`, the lysis activity is 0.476%.

For `CO[C@@H]1CN(C)C(=O)c2ccc(NC(=O)C3CC3)cc2OC[C@@H](C)N(CC2CCOCC2)C[C@H]1C`, the lysis activity was 61.5%.

For `CCC(=O)N1[C@@H]2CN(C(=O)Nc3ccc(Cl)cc3)c3ccccc3[C@@H]2[C@@H]1CO`, the lysis activity was -1.93%.

For `C[C@@H]1CN([C@H](C)CO)S(=O)(=O)c2ccc(C3=CCCC3)cc2O[C@H]1CN(C)C(=O)c1ccccc1`, the lysis activity is 2.54%.

Take `CC(=O)N1[C@H](CN(CC2CCC2)C(=O)CN(C)C)[C@@H](c2ccccc2)[C@@H]1CO`: the lysis activity is -2.74%.

In the case of `CN(C)C(=O)C[C@H]1CC[C@@H](NC(=O)C2CC2)[C@@H](CO)O1`, the lysis activity was -0.137%.

In the case of `CO[C@@H]1CN(C)C(=O)c2ccc(NS(=O)(=O)c3ccc(Cl)cc3)cc2OC[C@H](C)N(C(=O)NC(C)C)C[C@H]1C`, the lysis activity is -5.3%.

Consider `Cc1ccc(OCC(=O)Nc2ccc(C(=O)O)cc2NC(=O)COc2ccc(C)c(C)c2)cc1C`, for which the lysis activity was -1.83%.

Turning to `C[C@H](CO)N1C[C@H](C)[C@H](CN(C)C(=O)Nc2ccc(C(F)(F)F)cc2)Oc2ccc(NC(=O)C3CC3)cc2C1=O`, the lysis activity was 8.67%.

For the compound `COc1ccc(CN(C)C[C@@H]2OCCCC[C@H](C)Oc3ccc(NC(=O)c4ccccc4)cc3C(=O)N([C@H](C)CO)C[C@H]2C)cc1`, the lysis activity was -1.71%.

Take `C[C@H](NC(=O)C[C@@H]1CC[C@@H](NC(=O)Cc2ccccn2)[C@@H](CO)O1)c1ccccc1`: the lysis activity was 0.182%.

For the compound `O=C(C[C@H]1CC[C@@H]2[C@H](COC[C@@H](O)CN2C(=O)Nc2ccc(Cl)cc2)O1)NC1Cc2ccccc2C1`, the lysis activity is -3.01%.

On to `C#CCN1C(Cc2ccccc2)C(=O)O[C@H](C2CCCCC2)[C@@H]1/C=C/C1CC1` (stereo not given in full), for which the lysis activity is 5.01%.

Regarding `CCC(=O)N(C)C[C@@H]1Oc2cc(C#C[C@H](C)O)ccc2S(=O)(=O)N([C@H](C)CO)C[C@@H]1C`, the lysis activity was -0.573%.

As for `C[C@@H]1CN([C@@H](C)CO)C(=O)Cc2cc(NS(=O)(=O)c3cccs3)ccc2O[C@@H]1CN(C)S(=O)(=O)c1ccc(F)cc1`, the lysis activity was -1.3%.

For the compound `CCC(=O)Nc1ccc2c(c1)C(=O)N(C)[C@H]1CC[C@H](CC(=O)NC3Cc4ccccc4C3)O[C@H]1CO2`, the lysis activity was -0.192%.

Turning to `COc1cccc(S(=O)(=O)Nc2ccc3c(c2)[C@@H]2C[C@H](CC(=O)NC4CCCCC4)O[C@H](CO)[C@@H]2O3)c1`, the lysis activity is 116% (active).

On to `C[C@@H]1CN([C@H](C)CO)C(=O)CCCn2nncc2CO[C@@H]1CN(C)C`, for which the lysis activity was -1.91%.

As for `CCCC#Cc1ccc2c(c1)O[C@@H](CN(C)C(=O)c1cccnc1)[C@H](C)CN([C@H](C)CO)S2(=O)=O`, the lysis activity was -4.36%.

With `CO[C@@H]1CN(C)C(=O)c2ccc(NS(C)(=O)=O)cc2OC[C@@H](C)N(CC2CC2)C[C@@H]1C`, the lysis activity was 2.22%.

With `CCC(=O)N1[C@@H]2c3ccc(-c4cccnc4)c(=O)n3C[C@H]1[C@H](CO)[C@H]2C(=O)N1CCc2ccccc2C1`, the lysis activity is -6.94%.

For `Cc1noc(C)c1S(=O)(=O)Nc1ccc2c(c1)C(=O)N([C@@H](C)CO)C[C@H](C)[C@H](CN(C)CC1CCCCC1)OCCCC[C@H](C)O2`, the lysis activity is 1.9%.

Turning to `C[C@@H]1CN([C@H](C)CO)C(=O)Cc2cc(NC(=O)Nc3cccc4ccccc34)ccc2O[C@@H]1CN(C)Cc1ccc(C(=O)O)cc1`, the lysis activity was 105% (active).

For `O=C(c1ccccc1)N1CC[C@H]2[C@H](CO)Nc3ccc(-c4ccc(F)cc4)cc3[C@H]21`, the lysis activity is 21.5%.

`O=C(c1ccncc1)N1CC[C@@H]2[C@H]1c1cc(Br)ccc1N[C@@H]2CO`: the lysis activity was -16.8%.

Consider `COCC(=O)N(C)C[C@@H]1Oc2cc(C#CCC(C)C)ccc2S(=O)(=O)N([C@@H](C)CO)C[C@@H]1C`, for which the lysis activity is 0.182%.

Turning to `Cc1ccc(S(=O)(=O)N[C@H]2CC[C@@H](CC(=O)NCCCN(C)C)O[C@H]2CO)cc1`, the lysis activity is -1.04%.

Regarding `C[C@@H]1CN([C@@H](C)CO)S(=O)(=O)c2ccc(-c3ccc(C(=O)N(C)C)cc3)cc2O[C@@H]1CN(C)C(=O)Cc1ccccn1`, the lysis activity is 0.616%.

As to `COc1cccc(S(=O)(=O)Nc2ccc3c(c2)[C@H]2C[C@H](CC(=O)O)O[C@H](CO)[C@H]2O3)c1`, the lysis activity was -0.106%.

With `C[C@@H]1CN([C@H](C)CO)C(=O)c2cc(C#CC3CC3)cnc2O[C@@H]1CN(C)Cc1cccc(C(=O)O)c1`, the lysis activity is -8.03%.

Consider `CN1CCN(C(=O)c2cc3c(c(-c4cccc(-c5ccc(C(=O)N(C)C)cc5)c4)n2)[C@@H](CCO)N([S@](=O)C(C)(C)C)C3)CC1`, for which the lysis activity was -8.88%.

In the case of `Cc1noc(C)c1NC(=O)Nc1ccc2c(c1)C(=O)N([C@@H](C)CO)C[C@@H](C)[C@H](CN(C)C)O2`, the lysis activity was -2.64%.

In the case of `Cc1ccc(S(=O)(=O)Nc2cccc3c2O[C@@H](CN(C)CC2CCCCC2)[C@H](C)CN([C@@H](C)CO)C3=O)cc1`, the lysis activity was -1.1%.

Regarding `CC(=O)N1[C@H](CO)[C@@H](c2ccc(-c3ccccc3)cc2)[C@H]1CNC(=O)C1CC1`, the lysis activity was 73.3%.

As for `OC[C@@H]1[C@@H](c2ccc(C#CC3(O)CCCC3)cc2)[C@@H]2CN(Cc3cncnc3)CCCCN12`, the lysis activity is -3.24%.

Turning to `C[C@@H]1CN([C@@H](C)CO)C(=O)c2cc(NS(=O)(=O)c3cn(C)cn3)ccc2O[C@@H](C)CCCCO[C@H]1CN(C)S(=O)(=O)c1cn(C)cn1`, the lysis activity was 1.43%.

As for `C[C@@H]1CN([C@H](C)CO)C(=O)c2cc(NC(=O)CCCCCC(=O)Nc3ccccc3N)ccc2O[C@@H]1CN(C)Cc1ccncc1`, the lysis activity was 0.608%.

For the compound `COc1ccccc1CNC(=O)C[C@H]1CC[C@@H]2[C@H](COC[C@H](O)CN2Cc2ccccc2)O1`, the lysis activity is -1.1%.

As for `COCC(=O)Nc1ccc2c(c1)OC[C@H](C)N(C(=O)c1ccccn1)C[C@@H](C)[C@H](OC)CN(C)C2=O`, the lysis activity is 0.52%.

Regarding `C[C@H](CO)N1C[C@H](C)[C@@H](CN(C)C(=O)C2CCOCC2)Oc2cc(-c3ccc(C(=O)N(C)C)cc3)ccc2S1(=O)=O`, the lysis activity was -2.86%.

As for `COc1ccc(S(=O)(=O)N(C)C[C@@H]2Oc3ccc(NC(=O)CCC(F)(F)F)cc3C(=O)N([C@@H](C)CO)C[C@H]2C)cc1`, the lysis activity was 2.26%.

`CC(C)C#Cc1ccc2c(c1)O[C@H](CN(C)Cc1ccccc1)[C@H](C)CN([C@@H](C)CO)S2(=O)=O`: the lysis activity was 14.5%.

For `COc1ccc(S(=O)(=O)N2C[C@H](O)COC[C@@H]3O[C@H](CC(=O)NCCN4CCCCC4)CC[C@H]32)cc1`, the lysis activity was 0.16%.

For the compound `Cc1ccc(S(=O)(=O)Nc2ccc3c(c2)C(=O)N([C@H](C)CO)C[C@@H](C)[C@H](CN(C)C(=O)Nc2ccc(C(F)(F)F)cc2)OCCCC[C@H](C)O3)cc1`, the lysis activity was -2.02%.

With `C/C=C/c1cnc2c(c1)C(=O)N([C@@H](C)CO)C[C@@H](C)[C@H](CN(C)Cc1cncnc1)O2`, the lysis activity was -1.92%.

`C[C@@H](NC(=O)C[C@H]1C=C[C@@H](NC(=O)CN2CCOCC2)[C@@H](CO)O1)c1ccccc1`: the lysis activity was 18.8%.

Turning to `CCCNC(=O)N1[C@@H]2Cn3c(ccc(-c4ccc(OC)cc4)c3=O)[C@H]1[C@@H](C(=O)NC1CCC1)[C@@H]2CO`, the lysis activity is 0.95%.

For `C[C@H](CO)N1C[C@H](C)[C@@H](CN(C)C(=O)c2ccncc2)Oc2ncc(-c3ccncc3)cc2C1=O`, the lysis activity is -2.74%.

For `Cc1ccc(S(=O)(=O)N[C@@H]2CC[C@H](CCNC(=O)C3CCOCC3)O[C@@H]2CO)cc1`, the lysis activity was -6.3%.

`CN1c2ccc(-c3ccccc3)cc2[C@H]2[C@H](CCN2C(=O)c2ccc3c(c2)OCO3)[C@H]1CO`: the lysis activity is -10.3%.

Take `COc1cccc(-c2ccc3n(c2=O)C[C@@H]2[C@@H](CO)[C@H](C(=O)NCC4CC4)N(C(=O)NC(C)C)[C@H]32)c1`: the lysis activity was -2.16%.

As for `Cc1noc(C)c1S(=O)(=O)Nc1ccc2c(c1)CC(=O)N([C@H](C)CO)C[C@H](C)[C@H](CN(C)S(=O)(=O)c1cn(C)cn1)O2`, the lysis activity was -4.65%.

For `C[C@@H]1CN([C@H](C)CO)C(=O)Cc2cc(NC(=O)Nc3cccc4ccccc34)ccc2O[C@@H]1CN(C)Cc1ccc(C(F)(F)F)cc1`, the lysis activity is 0.378%.

On to `CCCNC(=O)N1[C@@H]2c3cccc(=O)n3C[C@H]1[C@H](CO)[C@H]2C(=O)NCC(F)(F)F`, for which the lysis activity is -3.09%.

With `C[C@@H](NC(=O)C[C@@H]1C=C[C@@H](NC(=O)CN2CCOCC2)[C@H](CO)O1)c1ccccc1`, the lysis activity was 13.5%.

Consider `COc1cccc(S(=O)(=O)Nc2ccc3c(c2)[C@H]2C[C@H](CC(=O)N4CCCCC4)O[C@@H](CO)[C@H]2O3)c1`, for which the lysis activity is -2.67%.

For the compound `COc1ccc(C#Cc2cnc3c(c2)C(=O)N([C@@H](C)CO)C[C@H](C)[C@@H](CN(C)CC2CCOCC2)O3)cc1`, the lysis activity is 0.473%.

Take `COc1cccc(C(=O)Nc2ccc3c(c2)C(=O)N(C)C[C@@H](OC)[C@@H](C)CN(C)[C@@H](C)CO3)c1`: the lysis activity is -1.94%.

Regarding `Cc1noc(C)c1S(=O)(=O)Nc1ccc2c(c1)C(=O)N([C@@H](C)CO)C[C@@H](C)[C@@H](CN(C)Cc1ccccc1)OCCCC[C@H](C)O2`, the lysis activity is 96.8% (active).

`Cc1ccccc1CN(C)C[C@H]1OCc2cn(nn2)CCCC(=O)N([C@@H](C)CO)C[C@H]1C`: the lysis activity is 96.6% (active).

Consider `C[C@H](CO)N1C[C@H](C)[C@H](CN(C)Cc2ccc(C(F)(F)F)cc2)Oc2c(NC(=O)C3CCOCC3)cccc2C1=O`, for which the lysis activity was 0.0275%.

For `Cc1noc(C)c1NC(=O)Nc1ccc2c(c1)C(=O)N([C@@H](C)CO)C[C@H](C)[C@H](CN(C)CC1CCCCC1)O2`, the lysis activity was 80.5% (active).

For the compound `Cc1cc(C(=O)Nc2ccc3c(c2)C(=O)N(C)[C@@H]2CC[C@H](CC(=O)NC4CCCC4)O[C@@H]2CO3)no1`, the lysis activity was 3.44%.
